Measurements published in ChEMBL document CHEMBL6092224, “The Discovery and Preclinical Profile of ALG-000184, a Prodrug of the Potent Hepatitis B Virus Capsid Assembly Modulator ALG-001075” (J Med Chem, 2024).
Calls of active or inactive are those of the source. The calls are words filed in the database; no cut-off is given here.

Tests used:
[1] = Cmax in Cynomolgous monkey at 5 mg/kg, po by LC-MS/MS analysis; assay type: ADME, organism-based, Macaca fascicularis; conditions: cynomolgus monkey, in vivo
Summary of the method: (§1)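 Single dose to fasted male C57BL6 mice, Sprague-Dawley rats, beagle dogs and cynomolgus monkeys, either IV at 1 mg/kg or PO as a solution at 5 mg/kg, in 80% PEG 400 in water. Plasma concentrations were measured by LC-MS/MS. PK parameters come from noncompartmental analysis using nominal doses and nominal sampling times.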

[2] = AUC (infinity) in C57BL/6J mouse at 5 mg/kg, po by LC-MS/MS analysis; assay type: ADME, organism-based; conditions: in vivo; summary of the method: as §1
[3] = Ratio of drug concentration in blood to plasma in rat at 5 uM incubated for 60 mins; assay type: ADME, cell-free
Summary of the method: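 Compound at 5 μM in whole blood of each species, 37 ± 1 °C for 60 min; blood-to-plasma ratio and red blood cell partitioning determined.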

[4] = molecular target: Solute carrier family 22 member 1 (Homo sapiens, UniProt O15245); test: Inhibition of OCT1 (unknown origin) transfected in HEK293 cells; assay type: cell-based
Chain of Solute carrier family 22 member 1 (O15245 whole entry): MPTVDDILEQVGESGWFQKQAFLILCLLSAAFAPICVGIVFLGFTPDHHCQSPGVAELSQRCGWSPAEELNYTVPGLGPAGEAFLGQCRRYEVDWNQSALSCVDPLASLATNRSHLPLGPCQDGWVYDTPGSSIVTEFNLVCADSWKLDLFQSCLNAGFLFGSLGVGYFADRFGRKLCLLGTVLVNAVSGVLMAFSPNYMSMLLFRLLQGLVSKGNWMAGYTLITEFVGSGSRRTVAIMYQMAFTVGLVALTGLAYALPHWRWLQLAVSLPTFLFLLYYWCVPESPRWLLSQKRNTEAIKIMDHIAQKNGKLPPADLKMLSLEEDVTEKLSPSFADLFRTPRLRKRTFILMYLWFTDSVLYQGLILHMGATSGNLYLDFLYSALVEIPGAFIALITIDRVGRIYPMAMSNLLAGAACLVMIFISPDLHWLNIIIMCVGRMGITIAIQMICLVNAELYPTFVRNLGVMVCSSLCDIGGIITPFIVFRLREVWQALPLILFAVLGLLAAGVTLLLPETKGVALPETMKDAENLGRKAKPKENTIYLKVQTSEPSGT
Summary of the method: (§2)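 HEK-293 cells transfected with the uptake transporter; uptake of known probe substrates measured with test compound at eight concentrations (0.0229–50.0 μM or 0.0457–100 μM); inhibition at each concentration used to calculate IC50.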

[5] = AUC (infinity) in C57BL/6J mouse at 1 mg/kg, iv by LC-MS/MS analysis; assay type: ADME, organism-based; conditions: in vivo; summary of the method: as §1
Mus musculus = test: Effect on HBsAg level in C57BL/6 mouse infected with AAV-Hepatitis B virus at 15 mg/kg, po bid for 56 days followed by induction of compound washout period for 14 days; assay type: functional, organism-based; conditions: time 70.0 day
[6] = Half life in Beagle dog at 5 mg/kg, po by LC-MS/MS analysis; assay type: ADME, organism-based, Canis lupus familiaris; conditions: in vivo; summary of the method: as §1
[7] = Effect on mitochondrial activity in human HepG2 cells upto 10 uM; assay type: toxicity, cell-based; conditions: hepg2, 10 µM
Hepatitis B virus [8] = test: Antiviral activity against AAV-Hepatitis B virus infected in C57BL/6 mouse assessed as reduction in baseline HBV DNA production at 15 to 50 mg/kg, po qd for 56 days followed by induction of compound washout period measured after 7 days; assay type: functional, organism-based; conditions: dose 15-50 mg/kg, time 63.0 day
[9] = AUC (infinity) in Cynomolgous monkey at 5 mg/kg, po by LC-MS/MS analysis; assay type: ADME, organism-based, Macaca fascicularis; conditions: cynomolgus monkey, in vivo; summary of the method: as §1
[10] = molecular target: Multidrug and toxin extrusion protein 2 (Homo sapiens, UniProt Q86VL8); test: Inhibition of MATE2 (unknown origin) transfected in HEK293 cells; assay type: cell-based
Chain of Multidrug and toxin extrusion protein 2 (Q86VL8 whole entry): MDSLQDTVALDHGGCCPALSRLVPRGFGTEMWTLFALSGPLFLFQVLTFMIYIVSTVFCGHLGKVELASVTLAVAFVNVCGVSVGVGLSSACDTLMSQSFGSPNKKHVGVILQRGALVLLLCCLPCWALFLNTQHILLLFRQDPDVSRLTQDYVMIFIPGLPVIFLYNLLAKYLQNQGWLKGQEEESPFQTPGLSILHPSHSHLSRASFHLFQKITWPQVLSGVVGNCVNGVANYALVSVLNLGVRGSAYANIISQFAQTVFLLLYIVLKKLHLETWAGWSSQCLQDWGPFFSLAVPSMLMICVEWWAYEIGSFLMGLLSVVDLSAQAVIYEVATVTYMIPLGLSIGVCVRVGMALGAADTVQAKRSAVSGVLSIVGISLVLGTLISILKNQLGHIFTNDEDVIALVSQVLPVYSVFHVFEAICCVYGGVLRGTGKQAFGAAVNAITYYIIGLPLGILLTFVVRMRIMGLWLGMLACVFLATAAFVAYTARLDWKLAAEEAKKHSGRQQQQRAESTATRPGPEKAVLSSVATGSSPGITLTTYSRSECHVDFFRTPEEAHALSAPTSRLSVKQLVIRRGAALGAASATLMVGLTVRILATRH

[11] = Efflux ratio of apparent permeability in human Caco-2 cells at 1 uM incubated for 1 hr; assay type: ADME, cell-based
Summary of the method: (§3)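 Bidirectional transport across Caco-2 cells in HBSS, pH 7.4, 0.1% final DMSO. Compound was tested at 1 or 2 μM for 1 h at 37 °C, 5% CO2. Apical and basal samples gave apparent permeability A→B and B→A, and the efflux ratio.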

[12] = Tmax in Sprague-Dawley rat at 5 mg/kg, po by LC-MS/MS analysis; assay type: ADME, organism-based; conditions: in vivo
Summary of the method: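 Fasted males (C57BL6 mice, Sprague−Dawley rats, beagle dogs, cynomolgus monkeys) given a single oral solution dose of 5 mg/kg in 80% PEG 400 in water. Plasma sampled over time, analysed by LC-MS/MS. Noncompartmental analysis used nominal doses and nominal sampling times.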

[13] = Metabolic stability in human assessed as half life at 1 uM incubated upto 180 mins
[14] = Plasma protein binding in dog at 1 uM incubated for 4 to 24 hrs by equilibrium dialysis method; assay type: ADME, cell-free, Canis lupus familiaris; conditions: time 4-24 hrs, read-out: PPB (converted)
Summary of the method: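 Rapid equilibrium dialysis in mouse, rat, dog, monkey or human plasma for 4 or 24 h; test concentrations 1, […].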

[15] = Volume of distribution at steady state in Beagle dog at 1 mg/kg, iv by LC-MS/MS analysis; assay type: ADME, organism-based, Canis lupus familiaris; conditions: in vivo, read-out: Vdss
Summary of the method: (§4)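 Fasted males (C57BL6 mice, Sprague−Dawley rats, beagle dogs, cynomolgus monkeys) given a single IV dose of 1 mg/kg in 80% PEG 400 in water. Plasma concentrations measured by LC-MS/MS. Vss derived by noncompartmental analysis using nominal dose and nominal sampling times.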

[16] = Half life in Cynomolgous monkey at 1 mg/kg, iv by LC-MS/MS analysis; assay type: ADME, organism-based, Macaca fascicularis; conditions: cynomolgus monkey, in vivo; summary of the method: as §1
[17] = Volume of distribution at steady state in C57BL/6J mouse at 1 mg/kg, iv by LC-MS/MS analysis; assay type: ADME, organism-based; conditions: in vivo, read-out: Vdss; summary of the method: as §4
Nav1.5 = test: Inhibition of Nav1.5 (unknown origin) expressed in mammalian cells at 10 uM by automated patch-clamp method; assay type: toxicity, cell-based, Homo sapiens; conditions: mammalian cells expressing Nav1.5
Summary of the method: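 Currents of hERG, Nav1.5 or Cav1.2 channels expressed in mammalian cells recorded by automated patch clamp (QPatch 48) at room temperature.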

[18] = Half life in Sprague-Dawley rat at 1 mg/kg, iv by LC-MS/MS analysis; assay type: ADME, organism-based; conditions: in vivo; summary of the method: as §1
[19] = molecular target: Multidrug and toxin extrusion protein 1 (Homo sapiens, UniProt Q96FL8); test: Inhibition of MATE1 (unknown origin) transfected in HEK293 cells; assay type: cell-based; summary of the method: as §2
Chain of Multidrug and toxin extrusion protein 1 (Q96FL8 whole entry): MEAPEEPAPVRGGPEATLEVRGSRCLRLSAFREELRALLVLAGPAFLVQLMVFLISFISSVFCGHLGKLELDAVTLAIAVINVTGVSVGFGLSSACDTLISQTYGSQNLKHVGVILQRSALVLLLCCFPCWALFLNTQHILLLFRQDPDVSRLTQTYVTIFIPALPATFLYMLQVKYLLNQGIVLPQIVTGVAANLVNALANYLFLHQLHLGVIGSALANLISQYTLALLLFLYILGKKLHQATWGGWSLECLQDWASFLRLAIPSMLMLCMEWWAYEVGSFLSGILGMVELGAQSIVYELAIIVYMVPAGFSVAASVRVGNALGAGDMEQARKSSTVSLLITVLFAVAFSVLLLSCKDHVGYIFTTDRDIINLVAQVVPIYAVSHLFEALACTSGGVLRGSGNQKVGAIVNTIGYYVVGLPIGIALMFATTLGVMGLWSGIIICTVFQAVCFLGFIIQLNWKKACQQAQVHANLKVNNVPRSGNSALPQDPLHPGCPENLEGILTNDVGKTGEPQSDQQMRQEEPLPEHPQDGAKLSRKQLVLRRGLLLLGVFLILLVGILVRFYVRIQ

[20] = Half life in C57BL/6J mouse at 1 mg/kg, iv by LC-MS/MS analysis; assay type: ADME, organism-based; conditions: in vivo; summary of the method: as §1
[21] = Cmax in C57BL/6J mouse at 5 mg/kg, po by LC-MS/MS analysis; assay type: ADME, organism-based; conditions: in vivo; summary of the method: as §1
Hepatitis B virus [22] = test: Antiviral activity against AAV-Hepatitis B virus infected in C57BL/6 mouse assessed as reduction in baseline HBV DNA production at 15 mg/kg, po bid measured after 56 days; assay type: functional; conditions: time 56 day
[23] = Effect on mitochondrial biogenesis in human HepG2 cells upto 10 uM; assay type: toxicity, cell-based; conditions: hepg2, 10 µM
[24] = Half life in C57BL/6J mouse at 5 mg/kg, po by LC-MS/MS analysis; assay type: ADME, organism-based; conditions: in vivo; summary of the method: as §1
[25] = Effect on differentiation of human HPC cells upto 10 uM; assay type: toxicity, cell-based
[26] = Effect on cell proliferation in bone marrow (unknown origin) upto 10 uM; assay type: toxicity, tissue-based
[27] = Apparent permeability across apical to basal side in human Caco-2 cells at 1 uM incubated for 1 hr; assay type: ADME, cell-based; summary of the method: as §3
[28] = AUC (infinity) in Beagle dog at 1 mg/kg, iv by LC-MS/MS analysis; assay type: ADME, organism-based, Canis lupus familiaris; conditions: in vivo; summary of the method: as §1
[29] = AUC (infinity) in Beagle dog at 5 mg/kg, po by LC-MS/MS analysis; assay type: ADME, organism-based, Canis lupus familiaris; conditions: in vivo; summary of the method: as §1
Hepatitis B virus [30] = test: Antiviral activity against AAV-Hepatitis B virus infected in C57BL/6 mouse assessed as reduction in baseline HBV DNA production at 15 mg/kg, po bid for 56 days followed by induction of compound washout period measured after 7 days; assay type: functional; conditions: time 63 day
Hepatitis B virus [31] = test: Antiviral activity against HBV infected in human primary hepatocyte cells assessed as decrease in HBeAg level pre-infected cells with virus followed by compound treatment for 3 days and subsequent replacement of medium with compound measured after 4 days by CLIA; assay type: functional, organism-based
[32] = Oral bioavailability in Beagle dog at 5 mg/kg by LC-MS/MS analysis; assay type: ADME, organism-based, Canis lupus familiaris; conditions: in vivo
Summary of the method: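 Fasted male C57BL6 mice, Sprague–Dawley rats, beagle dogs, cynomolgus monkeys; single IV dose 1 mg/kg or PO solution 5 mg/kg in 80% PEG 400 in water; plasma concentrations measured, noncompartmental analysis with nominal doses and times; F from PO vs IV AUC.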

SMILES: C#CC1(NC(=O)C(=O)c2c(C)c(C(=O)Nc3ccc(F)c(C#N)c3)n(C)c2C)COC1
- Cmax [1]: 490 ng/mL
- AUC(0-inf) [2]: 7990 ng·h/mL
- blood plasma ratio at 1 h, 5 µM [3]: 0.72
- IC50 [4]: > 11.8 µM
- AUC(0-inf) [5]: 1390 ng·h/mL
- Activity (Mus musculus): inactive
- half-life [6]: 7.83 h
- Activity [7]: Non-toxic
- Activity (Hepatitis B virus [8]): inactive
- AUC(0-inf) [9]: 2190 ng·h/mL
- IC50 [10]: > 11.8 µM
- efflux ratio at 1 h, 1 µM [11]: 7.8
- Tmax [12]: 1.67 h
- half-life at 1 µM [13]: > 6 h
- fraction unbound at 1 µM [14]: 0.286
- Vd [15]: 1.03 L/kg
- half-life [16]: 1.85 h
- Vd [17]: 1 L/kg
- IC50 (Nav1.5): > 10 µM
- half-life [18]: 1.64 h
- IC50 [19]: > 11.8 µM
- half-life [20]: 1.37 h
- Cmax [21]: 2290 ng/mL
- Activity (Hepatitis B virus [22]): -1.47 log10IU/ml
- Activity [23]: Non-toxic
- half-life [24]: 1.55 h
- Activity [25]: Non-toxic
- Activity [26]: Non-toxic
- Papp A→B at 1 h, 1 µM [27]: 1.8 ×10⁻⁶ cm/s
- AUC(0-inf) [28]: 8520 ng·h/mL
- AUC(0-inf) [29]: 24500 ng·h/mL
- Activity (Hepatitis B virus [30]): -2.16 log10IU/ml
- EC50 (Hepatitis B virus [31]): 0.0105 µM
- bioavailability [32]: 57.5%
